Results taken from ChEMBL document CHEMBL1125714, “Novel class of amino acid antagonists at non-N-methyl-D-aspartic acid excitatory amino acid receptors. Synthesis, in vitro and in vivo pharmacology, and neuroprotection” (J Med Chem, 1991).
pIC50: −log10 of the molar value. Values joined by “and” are separate entries in the source; they are usually repeats but may differ in a detail not shown here. Identical values can stand only once.

How the values were obtained:
Rattus norvegicus [1] = species: Rattus norvegicus; assay: Neuroprotective effect evaluated for excitatory amino acid receptor antagonism with the concentration at 1 uL in the corpus striatum of 9 rats with glutamic acid decarboxylase as the marker enzyme.; assay type: functional
In short: (§1)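 […]-anaesthetised rats (4 mL/kg ip), stereotaxic cannula into corpus striatum; 1 µL infused containing kainate (10 nmol), quinolinic acid (300 nmol) or AMPA (100 nmol), with or without co-infused antagonist. After 3-day recovery, striata were homogenised in 50 mM Tris-HCl pH 7.4 with 0.2% Triton X-100 and spun 10000g for 10 min. Choline acetyltransferase or glutamic acid decarboxylase activity was reported as % remaining versus non-lesioned striatum.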

Rattus norvegicus [2] = species: Rattus norvegicus; assay: Neuroprotective effect evaluated for excitatory amino acid receptor antagonism with the concentration at 1 uL in the corpus striatum of 9 rats with choline acetyltransferase as the marker enzyme.; assay type: functional; in short: as §1
[3] = Inhibition of the binding of radioligand [3H]AMPA in the presence of the compound. at Non N-methyl-D-aspartate glutamate receptor
In short: (§2)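 Rat brain membrane [3H]AMPA binding run with 100 mM isothiocyanate present, so both high- and low-affinity AMPA sites are detected. Competitors were tested over concentration ranges of 1–1000 μM, and the IC50 was calculated from displacement data.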

[4] = target: Glutamate receptor ionotropic AMPA (Homo sapiens, UniProt P42261+P42262+P42263+P48058); assay: Inhibition of the binding of radioligand [3H]AMPA in the presence at low-affinity AMPA receptor sites.; assay type: protein-complex assay
Rattus norvegicus [5] = species: Rattus norvegicus; assay: Neuroprotective effect evaluated for excitatory amino acid receptor antagonism with the concentration at 1 uL in the corpus striatum of 3 rats with choline acetyltransferase as the marker enzyme.; assay type: functional
In short: (§3)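 Rat corpus striatum, stereotaxic infusion under […] anaesthesia (4 mL/kg ip). 1 μL solution held KAIN 10 nmol, quinolinic acid 300 nmol or AMPA 100 nmol, with or without antagonist 150 nmol. After 3 days recovery, striatum was homogenized in Tris-HCl/Triton X-100 and spun at 10000g. Choline acetyltransferase and glutamic acid decarboxylase activities were read as percent of non-lesioned tissue.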

Rattus norvegicus [6] = species: Rattus norvegicus; assay: Neuroprotective effect evaluated for excitatory amino acid receptor antagonism with the concentration at 1 uL in the corpus striatum of 3 rats with glutamic acid decarboxylase as the marker enzyme.; assay type: functional; in short: as §3
Rattus norvegicus [7] = species: Rattus norvegicus; assay: Neuroprotective effect evaluated for excitatory amino acid receptor antagonism with the concentration at 1 uL in the corpus striatum of 5 rats with glutamic acid decarboxylase as the marker enzyme.; assay type: functional; in short: as §1
Rattus norvegicus [8] = species: Rattus norvegicus; assay: Neuroprotective effect evaluated for excitatory amino acid receptor antagonism with the concentration at 1 uL in the corpus striatum of 5 rats with choline acetyltransferase as the marker enzyme.; assay type: functional; in short: as §1
Rattus norvegicus [9] = species: Rattus norvegicus; assay: Neuroprotective effect evaluated for excitatory amino acid receptor antagonism with the concentration at 1 uL in the corpus striatum of 7 rats with glutamic acid decarboxylase as the marker enzyme.; assay type: functional; in short: as §1
Rattus norvegicus [10] = species: Rattus norvegicus; assay: Neuroprotective effect evaluated for excitatory amino acid receptor antagonism with the concentration at 1 uL in the corpus striatum of 7 rats with choline acetyltransferase as the marker enzyme.; assay type: functional; in short: as §1
Rattus norvegicus [11] = species: Rattus norvegicus; assay: Neuroprotective effect evaluated for excitatory amino acid receptor antagonism with the concentration at 1 uL in the corpus striatum of 14 rats with glutamic acid decarboxylase as the marker enzyme.; assay type: functional; in short: as §1
Rattus norvegicus [12] = species: Rattus norvegicus; assay: Neuroprotective effect evaluated for excitatory amino acid receptor antagonism with the concentration at 1 uL in the corpus striatum of 14 rats with choline acetyltransferase as the marker enzyme.; assay type: functional; parameters: concentration or dose not given beside the values; in short: as §1
[13] = Inhibition of the binding of radioligand [3H]AMPA in the presence at Non N-methyl-D-aspartate glutamate receptor; in short: as §2

Cc1onc(O)c1CC(N)C(=O)O.Cc1onc(O)c1Cn1oc(C)c(CC(N)C(=O)O)c1=O (stereo unspecified)
Enzyme activity (Rattus norvegicus [1]): 39%
Enzyme activity (Rattus norvegicus [2]): 53%

Cc1onc(O)c1Cn1oc(C)c(CC(N)C(=O)O)c1=O (stereo unspecified)
pIC50 [3]: 4.54
pIC50 [4]: 3.47

Cc1onc(OCC(=O)O)c1CC(N)C(=O)O.O=C(O)c1cccnc1C(=O)O (stereo unspecified)
Enzyme activity (Rattus norvegicus [5]): 52%
Enzyme activity (Rattus norvegicus [6]): 64%

Cc1onc(O)c1Cn1oc(C)c(CC(N)C(=O)O)c1=O.O=C(O)c1cccnc1C(=O)O (stereo unspecified)
Enzyme activity (Rattus norvegicus [7]): 49%
Enzyme activity (Rattus norvegicus [8]): 50%

Cc1onc(O)c1CC(N)C(=O)O.O=C(O)C1CN(CCCP(=O)(O)O)CCN1 (stereo unspecified)
Enzyme activity (Rattus norvegicus [9]): 50%
Enzyme activity (Rattus norvegicus [10]): 55%

Cc1onc(O)c1CC(N)C(=O)O.Cc1onc(OCC(=O)O)c1CC(N)C(=O)O (stereo unspecified)
Enzyme activity (Rattus norvegicus [11]): 62%
Enzyme activity (Rattus norvegicus [12]): 68%

O=C(O)C1CN(CCCP(=O)(O)O)CCN1.O=C(O)c1cccnc1C(=O)O (stereo unspecified)
Enzyme activity (Rattus norvegicus [7]): 99%
Enzyme activity (Rattus norvegicus [8]): 98%

Cc1onc(OCC(=O)O)c1CC(N)C(=O)O (stereo unspecified)
pIC50 [4]: 4.01
pIC50 [13]: 4.05

Cc1onc(O)c1CC(N)C(=O)O [(R,S)-AMPA]
Enzyme activity (Rattus norvegicus [12]): 53% and 40%

C=C(C)[C@H]1CN[C@H](C(=O)O)[C@H]1CC(=O)O [KAINIC ACID]
Enzyme activity (Rattus norvegicus [9]): 44%
Enzyme activity (Rattus norvegicus [10]): 34%

O=C(O)c1cccnc1C(=O)O [QUINOLINIC ACID]
Enzyme activity (Rattus norvegicus [11]): 53%
Enzyme activity (Rattus norvegicus [12]): 61%
